ChEMBL document CHEMBL4382192, “Discovery of a potent dual ALK and EGFR T790M inhibitor” (Eur J Med Chem, 2017)

Assays:
[1] = biological target: Dual specificity protein kinase CLK2 (Homo sapiens) (UniProt P49760); experiment: Binding affinity to wild-type human partial length CLK2 (D144 to R498 residues) expressed in bacterial expression system assessed as residual binding level at 1 uM by Kinomescan method relative to control
[2] = biological target: Serine/threonine-protein kinase MARK2 (Homo sapiens) (UniProt Q7KZI7); experiment: Binding affinity to wild-type human partial length MARK2 (M1 to R450 residues) expressed in bacterial expression system assessed as residual binding level at 1 uM by Kinomescan method relative to control
[3] = system: Tyrosine-protein kinase ABL1 (Homo sapiens), P00519 [T315I]; experiment: Binding affinity to human phosphorylated ABL1 T315I mutant (S229 to K512 residues) expressed in mammalian expression system assessed as residual binding level at 1 uM by Kinomescan method relative to control
Procedure, shortened: (§1)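 Kinome-wide selectivity panel run by the KINOMEscan method, with the test compound at a single concentration of 1 μM. Wild-type and mutant kinases were profiled in the same screen.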

[4] = biological target: Casein kinase II subunit alpha' (Homo sapiens) (UniProt P19784); experiment: Binding affinity to wild-type human full length CSNK2A2 (M1 to R350 residues) expressed in mammalian expression system assessed as residual binding level at 1 uM by Kinomescan method relative to control
[5] = biological target: Dual specificity protein kinase TTK (Homo sapiens) (UniProt P33981); experiment: Binding affinity to wild-type human partial length TTK (N505 to V798 residues) expressed in bacterial expression system assessed as residual binding level at 1 uM by Kinomescan method relative to control
[6] = biological target: Serine/threonine-protein kinase D3 (Homo sapiens) (UniProt O94806); experiment: Binding affinity to wild-type human partial length PRKD3 (S543 to E863 residues) expressed in bacterial expression system assessed as residual binding level at 1 uM by Kinomescan method relative to control
[7] = biological target: 1-phosphatidylinositol 3-phosphate 5-kinase (Homo sapiens) (UniProt Q9Y2I7); experiment: Binding affinity to wild-type human partial length PIKFYVE (F1512 to C2098 residues) expressed in mammalian expression system assessed as residual binding level at 1 uM by Kinomescan method relative to control
[8] = Drug uptake in mouse plasma at 10 mg/kg, po after 8 hrs; assay type: ADME, organism-based
[9] = biological target: Cyclin-dependent kinase 4 (Homo sapiens) (UniProt P11802); experiment: Binding affinity to wild-type human full length CDK4 (M1 to E303 residues) expressed in mammalian expression system assessed as residual binding level at 1 uM by Kinomescan method relative to control
[10] = biological target: Mitogen-activated protein kinase kinase kinase 1 (Homo sapiens) (UniProt Q13233); experiment: Binding affinity to wild-type human partial length MAP3K1 (L1202 to W1512 residues) expressed in mammalian expression system assessed as residual binding level at 1 uM by Kinomescan method relative to control
[11] = biological target: Mitogen-activated protein kinase kinase kinase 19 (Homo sapiens) (UniProt Q56UN5); experiment: Binding affinity to wild-type human partial length YSK4 (T1019 to H1328 residues) expressed in mammalian expression system assessed as residual binding level at 1 uM by Kinomescan method relative to control
[12] = biological target: Tyrosine-protein kinase BTK (Homo sapiens) (UniProt Q06187); experiment: Binding affinity to wild-type human full length BTK (M1 to S659 residues) expressed in mammalian expression system assessed as residual binding level at 1 uM by Kinomescan method relative to control
[13] = biological target: Casein kinase I isoform alpha (Homo sapiens) (UniProt P48729); experiment: Binding affinity to wild-type human partial length CSNK1A1 (M1 to L450 residues) expressed in mammalian expression system assessed as residual binding level at 1 uM by Kinomescan method relative to control
[14] = biological target: Serine/threonine-protein kinase NIM1 (Homo sapiens) (UniProt Q8IY84); experiment: Binding affinity to wild-type human partial length NIM1 (Q44 to N355 residues) expressed in mammalian expression system assessed as residual binding level at 1 uM by Kinomescan method relative to control
[15] = biological target: Serine/threonine-protein kinase pim-3 (Homo sapiens) (UniProt Q86V86); experiment: Binding affinity to wild-type human partial length PIM3 (G16 to A317 residues) expressed in bacterial expression system assessed as residual binding level at 1 uM by Kinomescan method relative to control
[16] = biological target: Serine/threonine-protein kinase pim-2 (Homo sapiens) (UniProt Q9P1W9); experiment: Binding affinity to wild-type human partial length PIM2 (M1 to E291 residues) expressed in bacterial expression system assessed as residual binding level at 1 uM by Kinomescan method relative to control
[17] = biological target: Cyclin-dependent kinase 4/cyclin D1 (Homo sapiens) (UniProt P11802+P24385); experiment: Binding affinity to wild-type human full length CDK4/cyclinD1 (M1 to E303 residues) expressed in mammalian expression system assessed as residual binding level at 1 uM by Kinomescan method relative to control
[18] = biological target: STE20-like serine/threonine-protein kinase (Homo sapiens, UniProt Q9H2G2); experiment: Binding affinity to wild-type human partial length SLK (S14 to A307 residues) expressed in bacterial expression system assessed as residual binding level at 1 uM by Kinomescan method relative to control
[19] = biological target: Ephrin type-A receptor 1 (Homo sapiens) (UniProt P21709); experiment: Binding affinity to wild-type human partial length EPHA1 (V588 to I913 residues) expressed in bacterial expression system assessed as residual binding level at 1 uM by Kinomescan method relative to control
[20] = biological target: Dual specificity mitogen-activated protein kinase kinase 6 (Homo sapiens) (UniProt P52564); experiment: Binding affinity to wild-type human partial length MEK6 (K36 to D334 residues) expressed in bacterial expression system assessed as residual binding level at 1 uM by Kinomescan method relative to control
[21] = system: Receptor-type tyrosine-protein kinase FLT3 (Homo sapiens), P36888 [N841I]; experiment: Binding affinity to human partial length FLT3 N841I mutant (V592 to Y969 residues) expressed in bacterial expression system assessed as residual binding level at 1 uM by Kinomescan method relative to control; procedure, shortened: as §1
[22] = biological target: Tyrosine-protein kinase receptor TYRO3 (Homo sapiens) (UniProt Q06418); experiment: Binding affinity to wild-type human partial length TYRO3 (S497 to T814 residues) expressed in bacterial expression system assessed as residual binding level at 1 uM by Kinomescan method relative to control
[23] = biological target: Calcium/calmodulin-dependent protein kinase type 1B (Homo sapiens) (UniProt Q6P2M8); experiment: Binding affinity to wild-type human partial length CAMK1B (W9 to A311 residues) expressed in mammalian expression system assessed as residual binding level at 1 uM by Kinomescan method relative to control
[24] = biological target: Myosin-IIIa (Homo sapiens) (UniProt Q8NEV4); experiment: Binding affinity to wild-type human partial length MYO3A (M1 to K338 residues) expressed in bacterial expression system assessed as residual binding level at 1 uM by Kinomescan method relative to control
[25] = biological target: Muscle, skeletal receptor tyrosine-protein kinase (Homo sapiens) (UniProt O15146); experiment: Binding affinity to wild-type human partial length MUSK (M553 to V869 residues) expressed in bacterial expression system assessed as residual binding level at 1 uM by Kinomescan method relative to control

SMILES: C=CC(=O)Nc1cc(Nc2ncc(Cl)c(Nc3ccccc3S(=O)(=O)C(C)C)n2)c(OC)cc1N(C)CCN(C)C
- Activity [1]: 1.7%
- Activity [2]: 57%
- Activity [3]: 0.35%
- Activity [4]: 100%
- Activity [5]: 29%
- Activity [6]: 0%
- Activity [7]: 100%
- concentration at 8 h [8]: 10 nM
- Activity [9]: 99%
- Activity [10]: 84%
- Activity [11]: 14%
- Activity [12]: 0%
- Activity [13]: 74%
- Activity [14]: 100%
- Activity [15]: 96%
- Activity [16]: 100%
- Activity [17]: 94%
- Activity [18]: 0%
- Activity [19]: 12%
- Activity [20]: 66%
- Activity [21]: 6.8%
- Activity [22]: 51%
- Activity [23]: 15%
- Activity [24]: 31%
- Activity [25]: 92%
